Measured values from ChEMBL document CHEMBL4364301 (Eur J Med Chem, 2019).
pIC50: −log10 of the molar value. Calls of active or inactive are those of the source. The rule behind the calls is not given here.

Key:
MCF7 [1] = assay: Antiproliferative activity against human MCF7 cells assessed as T/C value at 3.2 x 10^-3 uM incubated for 96 hrs by propidium iodide based 2D monolayer assay; format: functional
MCF7 [2] = assay: Antiproliferative activity against human MCF7 cells assessed as T/C value at 3.2 x 10^-1 uM incubated for 96 hrs by propidium iodide based 2D monolayer assay; format: functional
[3] = Toxicity in ip dosed NMRI nu/nu mouse assessed as maximum tolerated dose; format: organism-based; conditions: in vivo
CWR22R [4] = assay: Antitumor activity against human 22Rv1 cells xenografted in NMRI mouse assessed as inhibition of tumor growth by measuring T/C value at 100 mg/kg, ip administered for 16 days and measured on day 14; format: functional
Outline: (§1)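 Male NMRI nu/nu mice carried hind-flank 22Rv1 implants and were randomised at 80–200 mm³ tumour volume. Compound was given i.p. at 100 mg/kg/day as 16–18 daily doses in 10% EtOH, 10% Cremophor EL, 5% dextrose; vehicle controls were treated likewise. Tumours were measured by two-dimensional caliper twice weekly and reported as relative tumour volume. T/C was taken from group medians; doubling and quadrupling times were derived from tumour volume.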

CWR22R [5] = assay: Antitumor activity against human 22Rv1 cells xenografted in NMRI mouse assessed as reduction of tumor volume at 100 mg/kg, ip administered for 16 days and measured on day 10; format: functional, organism-based; outline: as §1
CWR22R [6] = assay: Antitumor activity against human 22Rv1 cells xenografted in NMRI mouse assessed as reduction of tumor volume at 100 mg/kg, ip administered for 16 days and measured on day 20; format: functional, organism-based; outline: as §1
[7] = Toxicity in NMRI mouse xenografted with human 22Rv1 cells assessed as survival rate at 100 mg/kg, ip administered for 16 days and measured on day 40; format: organism-based; conditions: in vivo
Outline: (§2)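 Male NMRI nu/nu 22Rv1-xenograft mice were dosed i.p. at 100 mg/kg/day for 16–18 daily doses in 10% EtOH, 10% Cremophor EL, 5% dextrose vehicle. Body weight was recorded to assess tolerance, and adjusted survival and group median body weight loss were reported.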

[8] = Toxicity in NMRI mouse xenografted with human 22Rv1 cells assessed as body weight loss at 100 mg/kg, ip administered for 16 days and measured on day 40; format: organism-based; conditions: in vivo, 384 h; outline: as §2
CWR22R [9] = assay: Antitumor activity against human 22Rv1 cells xenografted in NMRI mouse assessed as tumor volume doubling time at 100 mg/kg, ip administered for 16 days (reference value: 2.7 day); format: functional; outline: as §1
CWR22R [10] = assay: Antitumor activity against human 22Rv1 cells xenografted in NMRI mouse assessed as tumor volume quadrupling time at 100 mg/kg, ip administered for 16 days (reference value: 6.2 day); format: functional; outline: as §1
Androgen receptor = molecular target: T1, Androgen receptor (Rattus norvegicus, UniProt P15207); assay: Antagonist activity at GAL4-DBD fused rat androgen receptor expressed in UAS-bla 293 cells assessed as reduction in R1881-induced activation incubated for 16 hrs followed by fluorescence substrate addition and measured after 2 hrs by beta lactamase reporter gene assay; format: cell-based
T1 sequence (P15207 whole entry): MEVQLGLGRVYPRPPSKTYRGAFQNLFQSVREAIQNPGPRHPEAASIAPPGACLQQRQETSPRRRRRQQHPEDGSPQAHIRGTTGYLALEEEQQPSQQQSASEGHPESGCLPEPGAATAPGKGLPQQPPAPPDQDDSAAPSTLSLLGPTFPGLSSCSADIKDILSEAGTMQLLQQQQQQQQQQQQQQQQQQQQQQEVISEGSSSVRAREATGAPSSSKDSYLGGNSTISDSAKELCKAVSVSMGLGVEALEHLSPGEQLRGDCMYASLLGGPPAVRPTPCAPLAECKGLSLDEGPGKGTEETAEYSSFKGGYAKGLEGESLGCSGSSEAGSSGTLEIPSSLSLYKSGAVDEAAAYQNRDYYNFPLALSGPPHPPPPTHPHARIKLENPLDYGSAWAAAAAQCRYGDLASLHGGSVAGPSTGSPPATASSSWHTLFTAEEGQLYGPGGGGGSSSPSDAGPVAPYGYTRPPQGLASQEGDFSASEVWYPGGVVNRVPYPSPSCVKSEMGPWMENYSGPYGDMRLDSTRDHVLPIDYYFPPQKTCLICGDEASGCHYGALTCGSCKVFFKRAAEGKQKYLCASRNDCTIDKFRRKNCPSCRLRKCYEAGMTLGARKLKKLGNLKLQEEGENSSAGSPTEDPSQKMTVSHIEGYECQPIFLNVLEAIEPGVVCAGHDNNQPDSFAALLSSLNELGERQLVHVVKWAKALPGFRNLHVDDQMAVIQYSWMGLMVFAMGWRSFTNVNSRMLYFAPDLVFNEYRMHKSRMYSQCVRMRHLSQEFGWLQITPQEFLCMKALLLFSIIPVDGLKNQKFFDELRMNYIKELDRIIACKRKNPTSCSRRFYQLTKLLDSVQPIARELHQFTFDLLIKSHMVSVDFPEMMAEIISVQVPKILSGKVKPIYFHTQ

CC(O)(CSc1cc(C(F)(F)F)cc(C(F)(F)F)c1)C(=O)Nc1cccc(C(F)(F)C(F)(F)F)c1 (racemic)
T/C (MCF7 [1]): 86% | T/C (MCF7 [2]): 121%

CC(O)(COc1ccc(C(F)(F)C(F)(F)F)cc1)C(=O)Nc1cc(C(F)(F)F)cc(C(F)(F)F)c1 (racemic)
T/C (MCF7 [1]): 103% | T/C (MCF7 [2]): 118%

CC(O)(COc1ccc(S(F)(F)(F)(F)F)cc1)C(=O)Nc1cc(C(F)(F)F)cc(C(F)(F)F)c1 (racemic)
MTD [3]: 100 mg/kg | T/C (CWR22R [4]): 43.9% | Activity (CWR22R [5]): Active | Activity (CWR22R [6]): Active | survival at 384 h [7]: 100% | Activity [8]: Non-Toxic | Time (CWR22R [9]): 6.7 days | Time (CWR22R [10]): 14.3 days

CC(O)(COc1cccc(S(F)(F)(F)(F)F)c1)C(=O)Nc1ccc([N+](=O)[O-])c(C(F)(F)F)c1 (racemic)
pIC50 (Androgen receptor): 6.27

CC(O)(COc1ccccc1C(F)(F)F)C(=O)Nc1ccc(S(F)(F)(F)(F)F)cc1 (racemic)
pIC50 (Androgen receptor): 5.74
